Measurements published in ChEMBL document CHEMBL3813692, “Discovery of a Fluorinated Enigmol Analog with Enhanced in Vivo Pharmacokinetic and Anti-Tumor Properties” (ACS Med Chem Lett, 2016).
Calls of active or inactive are those of the source. The calls are words filed in the database; no cut-off is given here.

Experiments:
[1] = Lipophilicity, log P of the compound; format: physicochemical; details: octanol/water
[2] = Cmax in pre-cannulated Sprague-Dawley rat at 2 mg/kg, iv after […] to 8 hrs by LC-MS/MS analysis; format: ADME, organism-based; set-up: dose 2 mg/kg, route intravenous; details: in vivo
Method in brief: (§1)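 SD rats (n = 3–4 per group) received a single 2 mg/kg i.v. injection in PEG400/EtOH/Tween80/H2O (40:10:3:47). Plasma was sampled periodically and drug was quantified by LC-MS/MS. t1/2, Cl, Cmax and AUC were reported as mean ± SEM.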

[3] = Octanol-buffer partition co-efficient, log D of the compound at 100 uM at pH 7.4 by shake-flask method; format: physicochemical
[4] = AUC(0 to t) in pre-cannulated Sprague-Dawley rat at 10 mg/kg administered via oral gavage after 0.5 to 24 hrs by LC-MS/MS analysis; format: ADME, organism-based; set-up: time upper 24 hr, time lower 0.5 hr, dose 10 mg/kg, route oral; details: in vivo
Method in brief: (§2)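 A single 10 mg/kg oral gavage was given to SD rats (n = 4 per group). Vehicle was 90:10 olive oil/EtOH or 95:5 PEG400/Tween80, depending on the analog. Plasma was collected periodically and drug was measured by LC-MS/MS; data are mean ± SEM.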

[5] = Drug uptake in pre-cannulated Sprague-Dawley rat kidney at 10 mg/kg administered via oral gavage after 24 hrs by LC-MS/MS analysis; format: ADME, organism-based; details: read-out: Drug uptake
Method in brief: (§3)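 After one 10 mg/kg oral gavage to SD rats (n = 4 per group), red blood cells, brain, lung, liver, kidney and prostate were harvested at 24 h. Drug levels were quantified by LC-MS/MS.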

[6] = Oral bioavailability in pre-cannulated Sprague-Dawley rat at 10 mg/kg administered via gavage after 0.5 to 24 hrs by LC-MS/MS analysis; format: ADME, organism-based; details: in vivo
[7] = Drug uptake in pre-cannulated Sprague-Dawley rat brain at 10 mg/kg administered via oral gavage after 24 hrs by LC-MS/MS analysis; format: ADME, organism-based; details: read-out: Drug uptake; method in brief: as §3
[8] = Cmax in pre-cannulated Sprague-Dawley rat at 10 mg/kg administered via oral gavage after 0.5 to 24 hrs by LC-MS/MS analysis; format: ADME, organism-based; set-up: dose 10 mg/kg, route oral; details: in vivo; method in brief: as §2
[9] = test system: Mus musculus; test: Toxicity in athymic NCr-nu/nu mouse xenografted with human PC3 cells assessed as change in body weight at 10 mg/kg administered via oral gavage measured every 2 to 3 days; format: organism-based, PC-3; details: in vivo
Method in brief: (§4)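 Nude mice with palpable subcutaneous PC-3 tumors (n = 9–11 per group) were dosed once daily by oral gavage. Study 1 used 3 or 10 mg/kg in 95:5 olive oil/EtOH vehicle; study 2 used 10 or 30 mg/kg in 95:5 PEG400/Tween80 vehicle. Tumor volume and body weight were measured periodically. Tumor growth was analysed by a repeated-measures linear mixed model with autoregressive covariance; weight change by one-way ANOVA with Sidak's test.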

[10] = test system: LNCaP; test: Cytotoxicity against human LNCAP cells assessed as reduction in cell viability after 24 hrs by WST-1 assay; format: functional, cell-based
Method in brief: (§5)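 Cells were exposed to compound for 24 h (n = 3–4), and viability was read as mitochondrial activity by WST-1. IC50 and IC90 were derived from concentration–response curves and reported as mean ± SEM.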

[11] = test system: Plasma; test: Drug uptake in pre-cannulated Sprague-Dawley rat plasma at 10 mg/kg administered via oral gavage after 2 hrs by LC-MS/MS analysis; format: ADME, organism-based; details: in vivo; method in brief: as §2
[12] = Tmax in pre-cannulated Sprague-Dawley rat at 10 mg/kg administered via oral gavage after 0.5 to 24 hrs by LC-MS/MS analysis; format: ADME, organism-based; details: in vivo; method in brief: as §2
[13] = Drug uptake in pre-cannulated Sprague-Dawley rat prostate gland at 10 mg/kg administered via oral gavage after 24 hrs by LC-MS/MS analysis; format: ADME, organism-based; details: read-out: Drug uptake; method in brief: as §3
[14] = Drug uptake in tumor of human PC3 cells xenografted in athymic NCr-nu/nu mouse at 10 mg/kg, qd administered via oral gavage measured 24 hrs post last dose by LC-MS/MS analysis; format: ADME, organism-based, Neoplasm, PC-3; details: read-out: Drug uptake
Method in brief: (§6)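 Tumors were harvested at the end of daily oral-gavage xenograft studies in nude mice bearing PC-3 tumors (3, 10 or 30 mg/kg). Drug accumulation in tumor was measured by LC-MS/MS and reported as mean ± SEM.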

[15] = test system: Mus musculus; test: Toxicity in athymic NCr-nu/nu mouse xenografted with human PC3 cells assessed as change in body weight at 30 mg/kg administered via oral gavage measured every 2 to 3 days; format: organism-based, PC-3; details: in vivo; method in brief: as §4
[16] = Cytotoxicity against human PC3 cells assessed as reduction in cell viability after 24 hrs by WST-1 assay; format: functional, cell-based; details: PC-3, 24 h; method in brief: as §5
[17] = Clearance in pre-cannulated Sprague-Dawley rat at 2 mg/kg, iv after […] to 8 hrs by LC-MS/MS analysis; format: ADME, organism-based; details: in vivo; method in brief: as §1
[18] = Tmax in pre-cannulated Sprague-Dawley rat at 2 mg/kg, iv after […] to 8 hrs by LC-MS/MS analysis; format: ADME, organism-based; details: in vivo; method in brief: as §1
[19] = Terminal half-life in pre-cannulated Sprague-Dawley rat at 10 mg/kg administered via oral gavage after 0.5 to 24 hrs by LC-MS/MS analysis; format: ADME, organism-based; details: in vivo, read-out: beta t1/2 (converted); method in brief: as §2
[20] = test system: PC-3; test: Antitumor activity against human PC3 cells xenografted in athymic NCr-nu/nu mouse assessed as tumor growth inhibition at 10 mg/kg, qd administered via oral gavage measured every 2 to 3 days; format: functional, organism-based; method in brief: as §4
[21] = Drug uptake in pre-cannulated Sprague-Dawley rat liver at 10 mg/kg administered via oral gavage after 24 hrs by LC-MS/MS analysis; format: ADME, organism-based; details: read-out: Drug uptake; method in brief: as §3
[22] = Drug uptake in pre-cannulated Sprague-Dawley rat RBC at 10 mg/kg administered via oral gavage after 24 hrs by LC-MS/MS analysis; format: ADME, organism-based, Erythrocyte; details: red blood cells, read-out: Drug uptake; method in brief: as §3
[23] = Drug uptake in tumor of human PC3 cells xenografted in athymic NCr-nu/nu mouse at 30 mg/kg, qd administered via oral gavage measured 24 hrs post last dose by LC-MS/MS analysis; format: ADME, organism-based, Neoplasm, PC-3; details: read-out: Drug uptake; method in brief: as §6
[24] = Drug uptake in pre-cannulated Sprague-Dawley rat lung at 10 mg/kg administered via oral gavage after 24 hrs by LC-MS/MS analysis; format: ADME, organism-based; details: read-out: Drug uptake; method in brief: as §3
[25] = Terminal half-life in pre-cannulated Sprague-Dawley rat at 2 mg/kg, iv after […] to 8 hrs by LC-MS/MS analysis; format: ADME, organism-based; details: in vivo, read-out: beta t1/2 (converted); method in brief: as §1
[26] = AUC(0 to t) in pre-cannulated Sprague-Dawley rat at 2 mg/kg, iv after […] to 8 hrs by LC-MS/MS analysis; format: ADME, organism-based; set-up: time upper 8 hr, dose 2 mg/kg, route intravenous; details: in vivo; method in brief: as §1
[27] = test system: Plasma; test: Drug uptake in pre-cannulated Sprague-Dawley rat plasma at 10 mg/kg administered via oral gavage after 1 hr by LC-MS/MS analysis; format: ADME, organism-based; details: in vivo; method in brief: as §2
[28] = test system: Mus musculus; test: Toxicity in athymic NCr-nu/nu mouse xenografted with human PC3 cells assessed as change in body weight at 3 mg/kg administered via oral gavage measured every 2 to 3 days; format: organism-based, PC-3; details: in vivo; method in brief: as §4
[29] = Drug uptake in tumor of human PC3 cells xenografted in athymic NCr-nu/nu mouse at 3 mg/kg, qd administered via oral gavage measured 24 hrs post last dose by LC-MS/MS analysis; format: ADME, organism-based, Neoplasm, PC-3; details: read-out: Drug uptake; method in brief: as §6
[30] = test system: PC-3; test: Antitumor activity against human PC3 cells xenografted in athymic NCr-nu/nu mouse assessed as tumor growth inhibition at 3 mg/kg, qd administered via oral gavage measured every 2 to 3 days; format: functional, organism-based; method in brief: as §4

| Structure (SMILES) | Cmax [2] [µM] | logD at 100 µM [3] | AUC(0-t) [4] [µM·h] | concentration at 24 h [5] [µM] | bioavailability [6] [%] | concentration at 24 h [7] [µM] | Cmax [8] [µM] | Tmax [12] [h] | concentration at 24 h [13] [µM] | concentration at 24 h [14] [µM] | clearance [17] [mL/min/kg] | Tmax [18] [min] | half-life [19] [h] | concentration at 24 h [21] [µM] | Activity [9] | IC50 [10] [µM] | IC90 [10] [µM] | IC50 [16] [µM] | IC90 [16] [µM] | TGI [20] | also measured |
| --- | --- | --- | --- | --- | --- | --- | --- | --- | --- | --- | --- | --- | --- | --- | --- | --- | --- | --- | --- | --- | --- |
| OC(F)(F)CF | – | – | – | – | – | – | – | – | – | – | – | – | – | – | – | – | – | – | – | – | logP [1]: 0.36 |
| CCCCCC(O)C(F)(F)F (stereo not given) | – | – | – | – | – | – | – | – | – | – | – | – | – | – | – | – | – | – | – | – | logP [1]: 1.14 |
| CCCCCCCCCCCCC[C@H](O)C[C@H](O)[C@H](C)N [ENIGMOL] | 2.45 | 3.5 | 0.832 | 1.35 | 11 | 3.25 | 0.0846 | 8 | 0.766 | 1.6 | 76.2 | 4.8 | 8.3 | 1.06 | Non-toxic | 11.7 | 19.6 | 12.1 | 14 | Active | Drug uptake [27]: Not Active; Activity [28]: Non-toxic; concentration at 24 h [29]: 1.05 µM; concentration at 24 h [22]: 0.041 µM; concentration at 24 h [24]: 5.34 µM; half-life [25]: 4 h; AUC(0-t) [26]: 1.45 µM·h; TGI [30]: inactive |

Continued, in another order:

| Cmax [2] [µM] | logD at 100 µM [3] | AUC(0-t) [4] [µM·h] | concentration at 24 h [5] [µM] | bioavailability [6] [%] | concentration at 24 h [7] [µM] | Cmax [8] [µM] | Tmax [12] [h] | concentration at 24 h [13] [µM] | concentration at 24 h [14] [µM] | clearance [17] [mL/min/kg] | Tmax [18] [min] | half-life [19] [h] | concentration at 24 h [21] [µM] | Structure (SMILES) | Activity [9] | IC50 [10] [µM] | IC90 [10] [µM] | IC50 [16] [µM] | IC90 [16] [µM] | TGI [20] | also measured |
| --- | --- | --- | --- | --- | --- | --- | --- | --- | --- | --- | --- | --- | --- | --- | --- | --- | --- | --- | --- | --- | --- |
| 4.4 | 1.73 | 1.47 | 14.8 | 10 | 16.1 | 0.119 | 8 | 6.94 | 23.6 | 34 | 4.8 | 9.9 | 9.29 | CCCCCCCCCCCCC(F)(F)[C@H](O)C[C@H](O)[C@H](C)N | Non-toxic | 13.4 | 16.7 | 11.7 | 15.3 | Active | Drug uptake [11]: Not Active; Activity [15]: Non-toxic; concentration at 24 h [22]: 0.936 µM; concentration at 24 h [23]: 62 µM; concentration at 24 h [24]: 44.5 µM; half-life [25]: 5.7 h; AUC(0-t) [26]: 2.91 µM·h |
| 1.68 | 3.24 | 2.34 | 4.74 | 68 | 6.01 | 0.193 | 12 | 3.46 | 25.3 | 136 | 4.8 | 5.5 | 1.94 | C[C@H](N)[C@@H](O)C[C@@H](O)CCCCCCCCCCCCC(F)(F)F | 11.6% | 11.3 | 19.2 | 21.4 | 24.4 | inactive | Drug uptake [27]: Not Active; Activity [28]: Non-toxic; concentration at 24 h [29]: 3.23 µM; concentration at 24 h [22]: 0.153 µM; concentration at 24 h [24]: 18.7 µM; half-life [25]: 1.3 h; AUC(0-t) [26]: 0.688 µM·h; TGI [30]: inactive |
